# HCV core dimer: blocks dimerization of HCV core protein. TR-FRET GST/Flag-core106 dimerization, 1536-well. inhibition, % at 5 µM. hit rate 0.33% among 300,000. AID 1899;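 active means inhibition above the mean of all tested compounds plus 3 SD, set per screening campaign, cut at about 45% in these data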
#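 System: GST/Flag-tagged HCV core106 proteins. Incubation: compound-protein-antibody incubation 4 h at 22.5 °C. Technique: HTRF with 340 nm excitation, 617/671 nm emission. Medium: KF-containing HEPES buffer, pH 7.45, DTT, CHAPS, BSA. Read-out: inhibition (%) from 671 over 617 nm ratio. Also added: Eu(K)-anti-GST 90 ng/mL plus XL665-anti-Flag 1 µg/mL.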
# eIF4E 4G PPI: eIF4E/eIF4G interaction inhibition in translation initiation; P63073+Q04637; TR-FRET eIF4E-eIF4GI(517-606) binding, 2 h; inhibition, % at 21.7 µM; hit rate 0.37% among 220,000;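 active means inhibition above about 30%, limit read from the data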;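 further: 0% = full FRET control wells and 100% = background wells lacking eIF4GI fragment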
# Target sequence (P63073 whole entry, looked up, the tested form may be a part): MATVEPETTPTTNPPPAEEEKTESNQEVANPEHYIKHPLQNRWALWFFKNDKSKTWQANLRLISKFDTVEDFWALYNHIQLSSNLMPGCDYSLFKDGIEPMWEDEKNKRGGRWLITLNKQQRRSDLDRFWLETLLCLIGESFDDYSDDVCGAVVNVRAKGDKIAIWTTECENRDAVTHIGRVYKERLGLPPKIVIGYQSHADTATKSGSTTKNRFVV
# Target sequence (Q04637 whole entry, looked up, the tested form may be a part): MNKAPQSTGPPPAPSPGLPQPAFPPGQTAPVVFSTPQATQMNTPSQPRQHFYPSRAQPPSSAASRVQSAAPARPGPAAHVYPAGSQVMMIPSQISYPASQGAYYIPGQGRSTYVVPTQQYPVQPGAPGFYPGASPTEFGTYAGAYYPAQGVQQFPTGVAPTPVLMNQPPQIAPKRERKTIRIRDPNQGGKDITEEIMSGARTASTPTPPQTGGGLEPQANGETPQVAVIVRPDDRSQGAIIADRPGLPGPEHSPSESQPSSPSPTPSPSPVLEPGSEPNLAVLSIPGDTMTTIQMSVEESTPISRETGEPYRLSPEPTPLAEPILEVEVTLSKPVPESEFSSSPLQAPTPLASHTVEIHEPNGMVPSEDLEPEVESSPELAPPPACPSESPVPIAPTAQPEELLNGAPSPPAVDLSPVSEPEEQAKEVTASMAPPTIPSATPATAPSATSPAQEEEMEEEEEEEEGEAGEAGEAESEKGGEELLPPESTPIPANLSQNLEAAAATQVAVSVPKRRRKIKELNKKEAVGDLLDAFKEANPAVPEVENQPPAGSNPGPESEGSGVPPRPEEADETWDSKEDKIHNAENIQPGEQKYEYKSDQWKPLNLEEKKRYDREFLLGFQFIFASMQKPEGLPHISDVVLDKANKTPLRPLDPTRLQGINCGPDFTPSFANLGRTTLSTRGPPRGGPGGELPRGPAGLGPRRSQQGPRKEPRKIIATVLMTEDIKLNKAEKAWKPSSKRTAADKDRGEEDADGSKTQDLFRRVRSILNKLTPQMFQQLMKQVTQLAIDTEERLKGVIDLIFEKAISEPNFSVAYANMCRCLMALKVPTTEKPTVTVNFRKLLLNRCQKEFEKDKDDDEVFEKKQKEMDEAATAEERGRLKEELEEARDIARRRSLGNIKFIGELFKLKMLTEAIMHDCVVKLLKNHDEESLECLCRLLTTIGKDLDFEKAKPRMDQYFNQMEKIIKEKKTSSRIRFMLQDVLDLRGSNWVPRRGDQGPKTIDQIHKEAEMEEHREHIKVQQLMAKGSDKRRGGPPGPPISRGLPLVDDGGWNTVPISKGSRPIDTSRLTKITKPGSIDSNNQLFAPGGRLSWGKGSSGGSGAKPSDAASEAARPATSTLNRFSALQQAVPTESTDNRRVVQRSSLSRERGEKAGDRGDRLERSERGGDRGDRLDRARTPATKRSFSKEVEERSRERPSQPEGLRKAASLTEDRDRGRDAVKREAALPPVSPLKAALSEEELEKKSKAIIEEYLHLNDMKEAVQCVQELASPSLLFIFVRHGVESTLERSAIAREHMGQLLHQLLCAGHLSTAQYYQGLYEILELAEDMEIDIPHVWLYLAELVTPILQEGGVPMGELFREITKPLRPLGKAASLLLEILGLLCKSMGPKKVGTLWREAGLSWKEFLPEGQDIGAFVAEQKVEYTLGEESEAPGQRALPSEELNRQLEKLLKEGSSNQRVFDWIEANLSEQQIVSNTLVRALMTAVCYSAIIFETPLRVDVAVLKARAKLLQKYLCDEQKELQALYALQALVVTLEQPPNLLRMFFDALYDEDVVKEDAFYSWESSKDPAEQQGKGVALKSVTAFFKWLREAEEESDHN
# UBC9 SUMO inh: SUMOylation inhibition; inhibition, % at 35 µM; HTRF SUMOylation assay, SAE1/SAE2 + UBC9, in vitro; hit rate 0.36% among 290,000; in the data active means inhibition above about 50%, passing the limit was not always enough; inconclusive means no clear call, values can overlap the other calls
# PABP1 MLLE inh: blocks PAM2 peptide binding to the PABP1 MLLE domain; P11940; GST-MLLE / FITC-PAM2 fluorescence polarization; inhibition, % at 20 µM; hit rate 0.36% among 360,000; AID 588489; in the data active means inhibition above about 35%, passing the limit was not always enough;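 further: plate controls were DMSO wells with GST-MLLE for no effect and wells lacking GST-MLLE protein for full effect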
# PABP polyA inh: blocks human PABP binding to poly(A) RNA | fluorescence polarization | P11940 | hit rate 1% among 290,000 | calls only at 35 µM;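 further: calls also rest on retests at 20 µM and on dose response follow-up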
# eIF4H inh: inhibitors of RNA binding by human eIF4H | hit rate 0.94% among 290,000 | inhibition, % at 35 µM | eIF4H fluorescence polarization binding assay;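 further: calls also rest on retests at 20 µM and on dose response follow-up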
# Active calls of the source: *; i = inactive; ? = inconclusive; / = no result given; + = active, no number. In the library only some 1.8% were active in any assay of this set; here they are far more common. Unless noted, how the calls were made is not given here.
SMILES,HCV core dimer,eIF4E 4G PPI,UBC9 SUMO inh,PABP1 MLLE inh,PABP polyA inh,eIF4H inh
O=C(CCCN1C(=O)/C(=C/c2ccco2)SC1=S)Nc1ccccc1C(=O)O,6.0,3.0,67.7,7.5,+,100.2*
CC1=CCC(C(=O)O)C(C(=O)Nc2ccc(-c3nc4ccc(C)cc4s3)cc2)C1 (stereo not drawn),12.2,79.8*,41.1,-7.5,i,8.2
CCOC(=O)c1c(S(=O)(=O)N2CCCCC2C)c(C)n(C)c1C (stereo not drawn),5.6,/,13.9,1.0,i,-0.1
CC(/C=N/n1cnnc1)=C\c1ccco1,-9.3,9.3,-3.1,2.5,+,71.7
COc1cc2c(C#N)c(N3CCOCC3)nc(N)c2c(N)n1,-3.4,-0.8,11.1,18.6,i,-2.2
O=C(O)CCCCCN1C(=O)C(O)=C(C(=O)/C=C/c2ccccc2)C1c1ccccc1[N+](=O)[O-] (stereo not drawn),2.8,9.8,6.3,47.1*,i,3.9
COc1ccc(/C=C2\SC(=O)N(CC(=O)NNC(=O)c3ccccc3O)C2=O)cc1,-1.2,8.0,56.3*,-9.1,i,-1.7
CCOc1ccc(NC(=S)N=Nc2c(O)[nH]c3ccccc23)cc1,0.3,0.1,-42.6,37.8*,i,8.9
O=C(Nc1nc(-c2ccccn2)cs1)C1CC(=O)N(c2ccc3c(c2)OCCO3)C1 (stereo not drawn),41.1,17.9,9.5,-8.2,i,34.9
O=c1nc2n(c3sc4c(c13)CCCC4)C(CBr)CS2 (stereo not drawn),1.9,3.6,15.4,39.7*,i,-11.1
Cc1cc(C(=O)CSc2n[nH]c(N)n2)c(C)n1-c1ccc(F)cc1,2.3,8.0,38.1,-7.5,+,76.2*
O=C1C(Cl)=C(NC(=O)c2ccccc2)C(=O)C(Cl)=C1NC(=O)c1ccccc1,0.5,/,50.7*,57.4*,i,0.4
COc1ccc(NS(=O)(=O)c2ccc3c(c2)[C@H]2C=CC[C@H]2[C@@H](c2ccc(C(=O)O)cc2)N3)cc1,23.4,/,54.2*,-44.8,+,96.7*
CCOc1ccc(-c2c(C)sc3nc[nH]c(=O)c23)cc1,3.1,/,2.1,-21.7,i,-5.7
CC(=O)c1cc(C#N)c(N2CCCC2)nc1C,0.8,20.8,2.1,9.7,i,1.1
CNCc1ccccc1Sc1ccc(OC)c(OC)c1,-10.7,15.4,35.8,5.2,i,2.0
CCOC(=O)CNC(c1ccccc1)c1cc(Br)ccc1NC(=O)OCC (stereo not drawn),8.3,10.6,18.2,-0.1,+,103.7*
CC(=O)Nc1oc(-c2cccc3ccccc23)nc1C#N,/,/,/,-0.4,/,/
CCn1c(=O)c(C(C)=O)nc2ccccc21,-5.2,1.3,43.4,-2.0,i,-0.9
COc1cccc(CCc2nnc(CCC(=O)N3CCN(Cc4ccccn4)CC3)o2)c1,-0.5,0.9,-10.2,6.9,i,6.1
CCOC(=O)/C=C1\SCC(=O)N1CC(=O)NC1CCCCC1,2.9,1.8,17.5,-1.3,i,4.3
COc1ccc(C2CC(c3ccccc3)=NN2c2ccc(/C=N/NC(=O)c3ccncc3)cc2)cc1 (stereo not drawn),47.7*,-23.9,16.2,1.6,i,55.2
Fc1ccc(-[n+]2nc(Nc3ccccc3)sc2-c2c3ccccc3cc3ccccc23)cc1,-4.5,/,-7.6,-18.4,i,-14.3
COc1ccc(CCC(=O)Nc2ccc(S(=O)(=O)NC3=NCCCCC3)cc2)cc1,/,/,/,-10.8,/,/
CCOC(=O)C1(Cc2ccc(Cl)cc2)CCN(Cc2cn(CC)nc2C)CC1,0.9,-2.9,12.8,7.2,i,1.6
SMILES,HCV core dimer,eIF4E 4G PPI,UBC9 SUMO inh,PABP1 MLLE inh,PABP polyA inh,eIF4H inh
Cn1cccc1/C=C1\CCC/C(=C\c2cccn2C)C1=O,-12.7,1.3,11.0,i,+,52.1*
Cc1ccoc1C(=O)NCc1occc1C(=O)O,-1.8,1.6,9.0,18.6,i,73.6*
O=C1OCC2OC(O)C(O)C(O)C2OC(=O)c2cc(O)c(O)c(O)c2-c2c(O)c(O)c3oc(=O)c4c(c(O)c(O)c5oc(=O)c2c3c54)-c2c1cc(O)c(O)c2O (stereo not drawn),/,34.4*,?,/,+,82.6*
Cc1nc(C)c(C(=O)Nc2ncc([N+](=O)[O-])s2)o1,2.9,14.3,14.8,12.4,+,54.1
Cc1ccc(C(=O)N/N=C/c2cn(Cc3ccccc3)c3ccccc23)cn1,3.4,5.5,9.6,1.1,i,-7.9
O=C(Nc1ccccc1O)c1cc(S(=O)(=O)N2CCOCC2)c(Cl)cc1Cl,5.2,4.8,60.2*,-0.5,i,6.6
CCOC(=O)N1CCN(C(=O)c2cccn3c(=O)c4cc(Cl)ccc4nc23)CC1,1.4,-4.0,57.7*,4.6,i,-6.3
CCN(CC)S(=O)(=O)c1ccc(NC(=O)c2cc(C(=O)OC)cc([N+](=O)[O-])c2)cc1,-5.9,33.4*,8.7,1.0,i,7.5
COc1ccc2nc(Cl)c(C#N)cc2c1,-0.2,4.2,1.6,3.2,i,-1.9
CC1=C(C(=O)Nc2ccccc2C)C(c2cccs2)NC(=S)N1 (stereo not drawn),-3.2,6.5,0.4,-126.7,i,-6.2
Cc1ccccc1C(N)c1ccncc1 (stereo not drawn),-3.5,/,9.3,-0.6,i,6.5
O=C(CN1C(=O)c2cccc3cccc1c23)Nc1ccc(S(=O)(=O)N2CCOCC2)cc1,-2.6,-1.5,26.1,4.8,i,-6.8
O=[N+]([O-])c1ccc2nc(CCCc3nc4ccc([N+](=O)[O-])cc4[nH]3)[nH]c2c1,-1.3,3.5,68.6*,-12.7,i,3.4
CCOc1cc(C2c3c(n[nH]c3C)C(=O)N2c2ccc(C)cc2)ccc1O (stereo not drawn),-6.4,64.9*,0.4,7.6,i,-8.1
CC(OC(=O)c1ccc(NC(=O)CC#N)cc1)C(=O)Nc1ccc(Oc2ccccc2)cc1 (stereo not drawn),47.0*,/,-44.3,-27.5,i,54.1*
Cc1ccc(Nc2nc(N)[nH]c(=O)c2N=O)cc1,-14.6,-1.8,5.3,20.5,+,?
COc1ccc(-c2nnc(SCC(=O)NC3CC3)o2)cc1,/,/,/,0.1,/,/
CN(C)CCCN1C(=O)c2cccc3c(Br)ccc(c23)C1=O,-5.5,-4.5,16.0,56.9*,i,30.6
COc1ccccc1C(=O)NCC(=O)N/N=C/c1cc(Br)ccc1OC(=O)/C=C\c1ccco1,13.1,1.2,26.2,-10.2,i,85.5
CN1CCc2cccc3c2[C@@H]1Cc1ccc(O)c(O)c1-3,4.7,25.7,0.9,45.7*,i,25.5
O=C1CSC(c2cccnc2)N1Cc1ccc(Cl)c(Cl)c1 (stereo not drawn),-4.8,2.9,8.3,28.9,i,-4.7
CCCCc1c(CCC)c(=N)c2ccccc2n1C,0.2,-1.2,-5.7,-106.7,+,1.6
CCN(CC)C(=O)CSC(=Nc1ccccc1F)NC#N,-1.3,3.7,7.0,-29.9,+,45.5*

# Screening results as filed in PubChem BioAssay.
